Test results as given in ChEMBL document CHEMBL1124069, “Synthesis and pharmacological characterization of a series of leukotriene analogues with antagonist and agonist activities” (1988).

Tests used:
[1] = tested on: Cysteinyl leukotriene receptor (Cavia porcellus); assay: Ability to inhibit the contraction induced by 8 nM LTE4 on isolated guinea pig tracheal strips at 10 uM dose; % antagonism / % basal tension; details: Trachea
Cavia porcellus [2] = organism: Cavia porcellus; assay: Ability to inhibit the contraction induced by 8 nM LTE4 on isolated guinea pig tracheal strips at 4 uM dose; % antagonism / % basal tension; assay type: functional, Trachea
Cavia porcellus [3] = organism: Cavia porcellus; assay: Ability to inhibit the contraction induced by 8 nM LTE4 on isolated guinea pig tracheal strips at 5 uM dose; % antagonism / % basal tension; assay type: functional, Trachea
Summary of the method: (§1)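 Guinea pig tracheal spirals were held at 2 g resting tension and stabilized for 60 min, with bath changes every 15 min. Tissues received two 10-min challenges with 8 nM LTE4, each followed by a 60-min wash. Test compound was then added for 10 min, noting any resting-tension change, before a third LTE4 challenge. % inhibition = (2nd−3rd)/2nd×100, corrected for paired vehicle tissue. Significance was tested by paired t test (p<0.05).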

Cavia porcellus [4] = organism: Cavia porcellus; assay: Ability to inhibit the contraction induced by 8 nM LTE4 on isolated guinea pig tracheal strips at 1 uM dose; % antagonism / % basal tension; assay type: functional, Trachea
Summary of the method: as §1

Cavia porcellus [5] = organism: Cavia porcellus; assay: Ability to inhibit the contraction induced by 8 nM LTE4 on isolated guinea pig tracheal strips at 50 uM dose; % antagonism / % basal tension, compound was checked against BaCl2 as agonist at specified concentration/14; assay type: functional, Trachea
Summary of the method: as §1

Cavia porcellus [6] = organism: Cavia porcellus; assay: Ability to inhibit the contraction induced by 8 nM LTE4 on isolated guinea pig tracheal strips at 3.3 uM dose; % antagonism / % basal tension
Cavia porcellus [7] = organism: Cavia porcellus; assay: Ability to inhibit the contraction induced by 8 nM LTE4 on isolated guinea pig tracheal strips at 10 uM dose; % antagonism / % basal tension, Agonist activity was too great to determine if there was any partial antagonism/100; assay type: functional; details: Trachea, filed as agonist
Summary of the method: as §1

| Compound | Ratio [1] | further results |
| --- | --- | --- |
| CCCCCc1ccc(C/C=C\[C@@H](SCc2ccc(C(=O)O)cc2OC)[C@@H](O)CCCC(=O)O)cc1 | 43 | – |
| CCCc1c(OCC(O)COc2ccc3c(=O)cc(C(=O)O)oc3c2CCC)ccc(C(C)=O)c1O (stereo not drawn) [FPL-55712] | – | Ratio (Cavia porcellus [2]): 62 |
| CCCCCCCc1ccc(C/C=C\[C@@H](SCc2ccc(C(=O)O)cc2)[C@@H](O)CCCC(=O)O)cc1 | 37 | – |
| CCCCCCCc1ccc(C/C=C\[C@@H](SCc2ccc(C(=O)O)cc2N)[C@@H](O)CCCC(=O)O)cc1 | 66 | – |
| CCCCCCCc1ccc(C/C=C\[C@@H](SCc2ccc(C(=O)O)cc2OC)[C@@H](O)CCCC(=O)O)cc1 | 74 | Ratio (Cavia porcellus [3]): 31 |
| CCCCCCCc1ccc(C/C=C\[C@@H](SCc2cccc(/C=C/C(=O)O)c2)[C@@H](O)CCCC(=O)O)cc1 | 34 | – |
| CCCCCCOc1ccccc1C/C=C\[C@@H](SCc1ccc(C(=O)O)cc1OC)[C@@H](O)CCCC(=O)O | 24 | – |
| CCCCCCCc1cccc(C/C=C\[C@@H](SCc2ccc(C(=O)O)cc2OC)[C@@H](O)CCCC(=O)O)c1 | 52 | Ratio (Cavia porcellus [3]): 45 |
| CCCCCCCc1ccc(C/C=C\[C@@H](SCc2cccc(C(=O)O)c2)[C@@H](O)CCCC(=O)O)cc1 | – | Ratio (Cavia porcellus [4]): 16 |
| CCCCC/C=C/c1ccc(C/C=C\[C@@H](SCc2ccc(C(=O)O)cc2OC)[C@@H](O)CCCC(=O)O)cc1 | 39 | – |
| CCCCCCCc1ccc(C/C=C\[C@@H](SCc2ccc(C(=O)O)cc2F)[C@@H](O)CCCC(=O)O)cc1 | 63 | – |
| CCCCCCOc1cccc(C/C=C\[C@@H](SCc2ccc(C(=O)O)cc2OC)[C@@H](O)CCCC(=O)O)c1 | 86 | Ratio (Cavia porcellus [5]): 14; Ratio (Cavia porcellus [6]): 32 |
| CCCCCCCc1ccc(C/C=C\[C@@H](SCc2cc(C(=O)O)ccc2N)[C@@H](O)CCCC(=O)O)cc1 | 39 | – |
| CCCCCCCc1ccc(C/C=C\[C@@H](SCc2ccc(C(=O)O)cc2[N+](=O)[O-])[C@@H](O)CCCC(=O)O)cc1 | 24 | – |
| CCCCCCOc1ccc(C/C=C\[C@@H](SCc2ccc(C(=O)O)cc2OC)[C@@H](O)CCCC(=O)O)cc1 | – | Ratio (Cavia porcellus [7]): Agonist activity was too great to determine if there was any partial antagonism |
| CCCCCCCc1ccc(C/C=C\[C@@H](SCc2ccc(C(=O)O)c(N)c2)[C@@H](O)CCCC(=O)O)cc1 | 51 | – |
| CCCCC/C=C/c1cccc(C/C=C\[C@@H](SCc2ccc(C(=O)O)cc2OC)[C@@H](O)CCCC(=O)O)c1 | 57 | Ratio (Cavia porcellus [4]): 7 |
| CCCCCCCc1ccc(C/C=C\[C@@H](Sc2cccc(N)c2)[C@@H](O)CCCC(=O)O)cc1 | 14 | – |
| CCCCCCCc1ccc(C/C=C\[C@@H](Sc2ccc(NC(C)=O)cc2)[C@@H](O)CCCC(=O)O)cc1 | 4 | – |
| CCCCCCCc1ccc(C/C=C\[C@@H](SCc2ccccc2C(=O)O)[C@@H](O)CCCC(=O)O)cc1 | 39 | – |
| CCCCCCCc1ccc(C/C=C\[C@@H](SCc2ccc(/C=C/C(=O)O)cc2)[C@@H](O)CCCC(=O)O)cc1 | 38 | – |
| CCCCCCCc1ccc(C/C=C\[C@@H](Sc2ccc(Cl)c(Cl)c2)[C@@H](O)CCCC(=O)O)cc1 | 2 | – |
| CCCCCCCc1ccc(C/C=C\[C@@H](SCc2ccc(N)c(C(=O)O)c2)[C@@H](O)CCCC(=O)O)cc1 | 68 | – |
